This data set can be described thus: Volume of distribution at steady state in Beagle dog at 0.2 to 0.5 mg/kg, iv. The note with it: in vivo, read-out: Vdss. Format: ADME, organism-based, Canis lupus familiaris. Also noted: dose 0.2-0.5 mg/kg, route intravenous. In a few lines: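 Single IV dose of 0.2–0.5 mpk given to 10 kg beagles. Half-life reported in h, clearance in mL/min/kg and Vdss in L/kg.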
Regarding `CCOCCn1nc(CC)c2nc(N3CCC(N)CC3)nc(Nc3cc(C)ccn3)c21`, the Vd is 50.4 L/kg.
Then `CCOCCn1nc(CC)c2nc(N3CCC(C(=O)O)CC3)nc(Nc3cc(C)ccn3)c21`, with 3.8 L/kg; and `CCOCCn1nc(CC)c2nc(N3CCN(C)CC3)nc(Nc3cc(C)ccn3)c21`, with 11.4 L/kg.

For the origin of these results see ChEMBL document CHEMBL1157825, “1-(2-Ethoxyethyl)-1H-pyrazolo[4,3-d]pyrimidines as potent phosphodiesterase 5 (PDE5) inhibitors” (Bioorg Med Chem Lett, 2010).
